Data published in PMC5558615 (ChemMedChem, 2015).
Where a chain is given by its changes, count along the chain named.

What was measured:
saposin B (sapB) [1] = target: T1, saposin B (sapB) (Homo sapiens, UniProt P07602); assay: ITC, two sets of independent sites fit; format: binding
T1 sequence (P07602 195-273): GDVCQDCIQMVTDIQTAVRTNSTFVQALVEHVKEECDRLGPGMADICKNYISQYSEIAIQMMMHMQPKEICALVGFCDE
Outline: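 Ligand-into-buffer control titrations were used in the analysis. Integrated heats were plotted against the ligand/sapB dimer molar ratio and fitted to two independent site sets. Strong-site parameters were reported; for the weak set, only n2·K2·ΔH2.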

saposin B (sapB) [2] = target: T2, saposin B (sapB) (Homo sapiens, UniProt P07602, E263A); assay: ITC, two sets of independent sites fit; format: binding
T2 sequence (P07602 195-273 E263A): T1 sequence (P07602 195-273) with E69A

saposin B = assay: crystal structure

| Kd (saposin B (sapB) [1]) [µM] | Kd (saposin B (sapB) [2]) [µM] | stoichiometry N (saposin B) | Molecule |
| --- | --- | --- | --- |
| 31.8 | 23.1 | – | CCN(CC)CCC[C@@H](C)Nc1ccnc2cc(Cl)ccc12 [chloroquine] |
| – | – | 2 | saposin B (natural protein) |
